Laboratory results reported in ChEMBL document CHEMBL4350999, “Enhanced tumor retention of NTSR1-targeted agents by employing a hydrophilic cysteine cathepsin inhibitor” (Eur J Med Chem, 2019).
pIC50: −log10 of the molar value. Calls of active or inactive are those of the source. The calls are words filed in the database; no cut-off is given here.

Key:
[1] = Drug uptake in human HT-29 cells measured after 240 mins using 177Lu labelled compound by gamma counter method relative to control; format: ADME, cell-based; conditions: ht-29, 4 h
Summary of the method: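 HT-29 cells (~1 × 10^6 in 1 mL medium) were incubated with 177Lu-conjugate (100,000 cpm) at 37 °C and sampled at 15–240 min. After medium washes, surface-bound activity was stripped with pH 2.8 glycine-HCl/NaCl buffer, and the internalized fraction was taken from the 1% SDS lysate. Fractions were gamma-counted as % of total added activity; mean ± SD, n = 3.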

Cathepsin B = Cathepsin B (Homo sapiens, UniProt P07858); test: Binding affinity to cathepsin B in human HT-29 cells assessed as intracellular adduct formation at 0.74 MBq incubated for 4 hrs using 177Lu labelled compound by SDS-PAGE analysis; format: cell-based; set-up: dose or concentration left out as unconfirmed
Summary of the method: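 HT-29 cells (1 × 10^6/well) incubated 4 h at 37 °C with 177Lu conjugate (20 μCi, 0.74 MBq) in 1 mL medium, with or without E-64 (10 μM) or NTSR1 peptide N1 (20 μM). Cells washed and refed; at set times cells pooled, RIPA-lysed with protease inhibitor. Lysates heated 85 °C 2 min, run on 16% tris-glycine SDS-PAGE, and phosphor autoradiography taken after 72 h exposure.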

[2] = Stability of 177Lu labelled compound in human serum assessed as parent compound remaining at 37 degC after 24 hrs by RP-HPLC analysis; format: ADME, cell-free; conditions: read-out: Stability
Summary of the method: (§1)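 Radioconjugate (1.5 mCi, 55.5 MBq) was incubated in 300 μL human serum at 37 °C. At 1, 3 and 24 h, acetonitrile was added and samples were spun at 12,000×g for 5 min. Supernatant was dried under nitrogen, reconstituted in water and analyzed by radio-HPLC.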

[3] = Drug retention in kidney of mouse xenografted with human HT-29 cells assessed as tissue-conjugate adduct formation at 29.6 MBq measured after 72 hrs using 177Lu labelled compound by SDS-PAGE analysis; format: ADME, tissue-based; conditions: in vivo
Summary of the method: (§2)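 HT-29 xenograft mice given 800 μCi (29.6 MBq) 177Lu conjugate i.v. and killed at 72 h. Tumor, liver and kidney homogenized in RIPA with protease inhibitor and supernatants run on SDS-PAGE autoradiography. Other supernatant aliquots filtered through 10 kDa MWCO devices to give the % macromolecule-associated radioactivity; n = 3.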

[4] = Drug retention in liver of mouse xenografted with human HT-29 cells assessed as tissue-conjugate adduct formation at 29.6 MBq measured after 72 hrs using 177Lu labelled compound by SDS-PAGE analysis; format: ADME, tissue-based; conditions: in vivo; summary of the method: as §2
[5] = biological target: Neurotensin receptor type 1 (Homo sapiens, UniProt P30989); test: Displacement of [177Lu] DOTA-beta-ala-[N-alpha-Me8, Dmt11, Tle12] NT6-13 from neurotensin receptor in human HT-29 cells incubated for 45 mins by gamma counter analysis; format: cell-based
Summary of the method: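 HT-29 cells (~1 × 10^6) in McCoy's 5A with HEPES and 2 mg/mL BSA, pH 7.4. Incubated 45 min at 37 °C with 177Lu-N1 (100,000 cpm) plus conjugate at 5 nM–1 μM. Cells washed, bound activity gamma-counted, IC50 obtained by nonlinear regression; biological triplicate.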

Procathepsin L = Procathepsin L (Homo sapiens, UniProt P07711); test: Binding affinity to human liver cathepsin L assessed as protein-conjugate adduct formation incubated for 30 mins using 177Lu labelled compound by SDS-PAGE analysis
Summary of the method: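 Purified human liver CatB or CatL (3 nM) in 50 mM sodium acetate/1 mM EDTA pH 5.0 incubated 30 min with 177Lu conjugate (500,000 cpm) in Tris/MgCl2/DTT buffer pH 5.5, alone or with E-64 (10 μM) or N1 (20 μM). Mixtures heated 85 °C 2 min, run on 16% tris-glycine gel at 110 V for 90 min, and read by phosphor autoradiography.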

[6] = Stability of 177Lu labelled compound in human serum assessed as parent compound remaining at 37 degC after 1 hr RP-HPLC analysis; format: ADME, cell-free; conditions: read-out: Stability; summary of the method: as §1
[7] = Ratio of drug uptake in SCID mouse xenograted with human HT-29 cells assessed as tumour retention to drug uptake in large intestine of SCID mouse xenografted with human HT-29 cells measured after 72 hrs using 177Lu labelled compound; format: ADME, tissue-based, Tumor/Large intestine
Summary of the method: (§3)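 Female SCID mice (5 weeks old) received s.c. flank HT-29 cells (5 × 10^6 in Matrigel). At ~80 mm3, two weeks later, mice were randomized and given 10 μCi (0.37 MBq) of purified 177Lu conjugate i.v. by tail vein. Mice were killed at 4, 24 or 72 h. Tissues were weighed and gamma counted as %ID/g, mean ± SD, n = 5. Tumor-to-tissue ratios were calculated.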

[8] = Ratio of drug uptake in SCID mouse xenograted with human HT-29 cells assessed as tumour retention to drug uptake in kidney of SCID mouse xenografted with human HT-29 cells measured after 4 hrs using 177Lu labelled compound; format: ADME, tissue-based, Tumor/Kidney; summary of the method: as §3
[9] = Ratio of drug uptake in SCID mouse xenograted with human HT-29 cells assessed as tumour retention to drug uptake in blood of SCID mouse xenografted with human HT-29 cells measured after 4 hrs using 177Lu labelled compound; format: ADME, tissue-based, Tumor/Blood; summary of the method: as §3
[10] = Ratio of drug uptake in SCID mouse xenograted with human HT-29 cells assessed as tumour retention to drug uptake in lung of SCID mouse xenografted with human HT-29 cells measured after 4 hrs using 177Lu labelled compound; format: ADME, tissue-based, Tumor/Lung; summary of the method: as §3
[11] = Ratio of drug uptake in SCID mouse xenograted with human HT-29 cells assessed as tumour retention to drug uptake in blood of SCID mouse xenografted with human HT-29 cells measured after 24 hrs using 177Lu labelled compound; format: ADME, tissue-based, Tumor/Blood; summary of the method: as §3
[12] = Ratio of drug uptake in SCID mouse xenograted with human HT-29 cells assessed as tumour retention to drug uptake in liver of SCID mouse xenografted with human HT-29 cells measured after 24 hrs using 177Lu labelled compound; format: ADME, tissue-based, Tumor/Liver; summary of the method: as §3
[13] = Ratio of drug uptake in SCID mouse xenograted with human HT-29 cells assessed as tumour retention to drug uptake in spleen of SCID mouse xenografted with human HT-29 cells measured after 4 hrs using 177Lu labelled compound; format: ADME, tissue-based, Tumor/Spleen; summary of the method: as §3
[14] = Ratio of drug uptake in SCID mouse xenograted with human HT-29 cells assessed as tumour retention to drug uptake in liver of SCID mouse xenografted with human HT-29 cells measured after 4 hrs using 177Lu labelled compound; format: ADME, tissue-based, Tumor/Liver; summary of the method: as §3
[15] = Ratio of drug uptake in SCID mouse xenograted with human HT-29 cells assessed as tumour retention to drug uptake in large intestine of SCID mouse xenografted with human HT-29 cells measured after 4 hrs using 177Lu labelled compound; format: ADME, tissue-based, Tumor/Large intestine; summary of the method: as §3
[16] = Ratio of drug uptake in SCID mouse xenograted with human HT-29 cells assessed as tumour retention to drug uptake in muscle of SCID mouse xenografted with human HT-29 cells measured after 4 hrs using 177Lu labelled compound; format: ADME, tissue-based, Tumor/Muscle; summary of the method: as §3
[17] = Ratio of drug uptake in SCID mouse xenograted with human HT-29 cells assessed as tumour retention to drug uptake in muscle of SCID mouse xenografted with human HT-29 cells measured after 72 hrs using 177Lu labelled compound; format: ADME, tissue-based, Tumor/Muscle; summary of the method: as §3

Chain of Procathepsin L (P07711 114-333 limits assumed): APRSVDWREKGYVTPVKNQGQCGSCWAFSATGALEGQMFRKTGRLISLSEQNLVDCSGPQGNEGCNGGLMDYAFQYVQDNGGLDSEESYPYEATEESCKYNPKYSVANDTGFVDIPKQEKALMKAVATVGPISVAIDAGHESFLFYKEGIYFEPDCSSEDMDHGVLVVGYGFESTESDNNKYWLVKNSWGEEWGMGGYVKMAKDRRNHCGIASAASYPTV
Chain of Neurotensin receptor type 1 (P30989 whole entry): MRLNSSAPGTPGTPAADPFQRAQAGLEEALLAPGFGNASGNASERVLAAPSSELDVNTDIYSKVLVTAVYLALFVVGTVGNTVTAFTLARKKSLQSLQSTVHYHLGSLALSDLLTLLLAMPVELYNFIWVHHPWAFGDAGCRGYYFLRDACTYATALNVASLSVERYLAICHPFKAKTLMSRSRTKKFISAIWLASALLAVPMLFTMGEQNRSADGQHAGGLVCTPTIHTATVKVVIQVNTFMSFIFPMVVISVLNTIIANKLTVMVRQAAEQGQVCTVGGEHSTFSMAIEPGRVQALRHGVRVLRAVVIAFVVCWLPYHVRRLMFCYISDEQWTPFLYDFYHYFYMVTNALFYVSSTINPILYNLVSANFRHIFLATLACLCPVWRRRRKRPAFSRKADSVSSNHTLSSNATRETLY

| Drug uptake [1] | Activity (Cathepsin B) | remaining at 24 h [2] | Drug uptake [3] | Drug uptake [4] | pIC50 [5] | Activity (Procathepsin L) | remaining at 1 h [6] | Ratio [7] | Ratio [8] | Kp at 4 h [9] | Ratio [10] | Kp at 24 h [11] | Ratio [12] | Ratio [13] | Ratio [14] | Ratio [15] | Ratio [16] | Ratio [17] | Structure (SMILES) |
| --- | --- | --- | --- | --- | --- | --- | --- | --- | --- | --- | --- | --- | --- | --- | --- | --- | --- | --- | --- |
| 6% | inactive | 49.5% | Not Active | Not Active | 7.20 | inactive | 84.7% | – | – | – | – | – | – | – | – | – | – | – | Cc1cc(O)cc(C)c1C[C@H](NC(=O)[C@@H]1CCCN1C(=O)[C@H](CCCNC(=N)N)NC(=O)[C@H](CCCNC(=N)N)N(C)C(=O)[C@@H]1CCCN1C(=O)[C@H](CCCCN)NC(=O)[C@@H](CO)NC(=O)[C@@H](CO)NC(=O)[C@@H](CO)NC(=O)[C@H](Cc1cn(CCNC(=O)[C@H](CCCNC(=N)N)NC(=O)[C@H](CC(C)C)NC(=O)CCC(=O)O)nn1)NC(=O)CN1CCN(CC(=O)O)CCN(CC(=O)O)CCN(CC(=O)O)CC1)C(=O)N[C@H](C(=O)N[C@@H](CC(C)C)C(=O)O)C(C)(C)C |
| 6% | Active | 36.9% | Active | Active | 7.22 | Active | 93.6% | 5.5 | 0.1 | 337 | 12.3 | 422 | 8.5 | 5 | 8.4 | 5.7 | 94 | 153 | Cc1cc(O)cc(C)c1C[C@H](NC(=O)[C@@H]1CCCN1C(=O)[C@H](CCCNC(=N)N)NC(=O)[C@H](CCCNC(=N)N)N(C)C(=O)[C@@H]1CCCN1C(=O)[C@H](CCCCN)NC(=O)[C@@H](CO)NC(=O)[C@@H](CO)NC(=O)[C@@H](CO)NC(=O)[C@H](Cc1cn(CCNC(=O)[C@H](CCCNC(=N)N)NC(=O)[C@H](CC(C)C)NC(=O)C2OC2C(=O)O)nn1)NC(=O)CN1CCN(CC(=O)O)CCN(CC(=O)O)CCN(CC(=O)O)CC1)C(=O)N[C@H](C(=O)N[C@@H](CC(C)C)C(=O)O)C(C)(C)C (stereo partly drawn) |
| – | – | – | – | – | – | – | – | 1.9 | 0.13 | 6.5 | 1.9 | 69 | 0.5 | 0.5 | 0.2 | 2.7 | 15 | 16 | Cc1cc(C)c(C(=O)OCC(=O)[C@H](CCCCNC(=O)CNC(=O)[C@@H](CO)NC(=O)[C@@H](CO)NC(=O)[C@@H](CO)NC(=O)Cn2cc(C[C@H](NC(=O)CN3CCN(CC(=O)O)CCN(CC(=O)O)CCN(CC(=O)O)CC3)C(=O)N[C@H](CO)C(=O)N[C@H](CO)C(=O)N[C@H](CO)C(=O)N[C@@H](CCCCN)C(=O)N3CCC[C@H]3C(=O)N(C)[C@@H](CCCNC(=N)N)C(=O)N[C@@H](CCCNC(=N)N)C(=O)N3CCC[C@H]3C(=O)N[C@@H](Cc3c(C)cc(O)cc3C)C(=O)N[C@H](C(=O)N[C@@H](CC(C)C)C(=O)O)C(C)(C)C)nn2)NC(=O)[C@H](Cc2ccccc2)NC(=O)OCc2ccccc2)c(C)c1 |
